Screening results deposited in PubChem by several laboratories.
SKN-1 inh: C. elegans SKN-1 inhibition | C. elegans VP596 Pgst-4::GFP/RFP ratio, acrylamide-induced, 24 h | inhibition, % at 21.8 µM | 360,000 tested, 0.49% active | AID 624304;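 active = interference check ratio from 0.5 to 1.5 plus GFP to RFP signal ratio inhibition reaching or exceeding a fixed threshold, cut at about 30% in these data, passing the limit was not always enough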
DAGLB inh: blocks human DAGLB lipase activity; 340,000 tested, 0.059% active; inhibition, % at 5.17 µM; AID 504411; HEK293T DAGLB membrane lysate, EnzChek fluorogenic substrate; Q8NCG7; in the data active = inhibition above about 34%;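 also: 0% = enzyme with vehicle and 100% = wells lacking enzyme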
Target sequence (Q8NCG7 whole entry, looked up): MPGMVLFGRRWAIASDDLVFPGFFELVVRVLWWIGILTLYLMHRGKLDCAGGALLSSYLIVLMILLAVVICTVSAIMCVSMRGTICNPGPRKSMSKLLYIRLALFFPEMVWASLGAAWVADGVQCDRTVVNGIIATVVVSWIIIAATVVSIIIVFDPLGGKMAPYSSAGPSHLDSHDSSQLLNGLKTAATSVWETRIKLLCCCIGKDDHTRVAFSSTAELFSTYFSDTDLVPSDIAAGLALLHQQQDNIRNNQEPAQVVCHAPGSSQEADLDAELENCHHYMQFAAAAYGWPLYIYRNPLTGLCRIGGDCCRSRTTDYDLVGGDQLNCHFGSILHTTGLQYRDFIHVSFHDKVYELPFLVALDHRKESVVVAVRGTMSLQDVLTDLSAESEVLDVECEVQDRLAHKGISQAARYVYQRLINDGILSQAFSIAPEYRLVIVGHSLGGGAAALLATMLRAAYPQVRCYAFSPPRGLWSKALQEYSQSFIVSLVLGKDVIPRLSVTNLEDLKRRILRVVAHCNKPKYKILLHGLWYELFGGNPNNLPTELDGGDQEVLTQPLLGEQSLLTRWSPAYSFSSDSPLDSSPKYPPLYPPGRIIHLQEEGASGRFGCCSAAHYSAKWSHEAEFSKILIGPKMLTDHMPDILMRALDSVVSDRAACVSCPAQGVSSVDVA
FAS-TE inh: blocks the thioesterase domain of human fatty acid synthase | inhibition, % at 15 µM | P49327 | recombinant FAS-TE, OMFH fluorogenic substrate, fluorescence endpoint | 360,000 tested, 0.67% active;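 active = compounds whose normalised, plate-corrected inhibition of enzyme fluorescence in the single-dose primary screen is 50% or more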;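 also: 0% = DMSO with enzyme and 100% = substrate without enzyme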
MT1-MMP act inh: MT1-MMP (human) activation inhibition. P50281. HT1080 RFP-PRO-GFP cells, GFP/RFP ratio fluorescence, overnight; percent of plate control window, DMSO zero. GFP/RFP ratio change, % at 20 µM. 360,000 tested, 0.061% active. AID 651647;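 active = GFP/RFP ratio change of at least 30% with cell ATP level not reduced by more than half and red fluorescence within 50% of control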
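Material – HT1080 RFP-PRO-GFP cells · Control set – DMSO wells and RFP-L50D-GFP cells · Incubation – overnight cell settling, then overnight compound exposure, 37 °C, 5% CO2 · Compound dosing – single-point 20 µM compound, 1% DMSO · Read-out – GFP/RFP fluorescence ratio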
iPSC survival up: hiPSC single-cell survival enhancement; 360,000 tested, 0.044% active; ATPlite luminescence; 100% = ROCK inhibitor wells, 0% = DMSO; survival enhancement, % at 20 µM; in the data active = survival enhancement above about 18%;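 also: cells exposed to compounds for 16 hours before the ATP read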
* marks the source's active call; other numbers are inactive results; . = no result given. An excerpt weighted towards active compounds, which were near 1.3% of everything screened.

SMILES	SKN-1 inh	DAGLB inh	FAS-TE inh	MT1-MMP act inh	iPSC survival up
Cc1cccc(C)c1OCc1cc(C(=O)N2CCN(C3CCCC3)CC2)no1	50*	-1	6	-1	0
Cc1ccc(N2C(=O)C3C(C2=O)N2C(c4cccs4)C4C(=O)N(c5ccc(C)cc5)C(=O)C4N2C3c2cccs2)cc1 (centres undefined)	18	-2	84*	-5	-1
O=C(Nc1ccc(C#Cc2ccccc2)cc1)C1CC1	47*	-2	3	16	2
Nc1ccc(O)cc1C(=O)OCC(=O)C12CC3CC(CC(C3)C1)C2	45*	4	14	5	2
CCCn1c(SCc2ccccc2)nc2c1c(=O)[nH]c(=O)n2C	6	-1	-7	2	32*
CC(C)C[C@H]1CNC(=S)N1C[C@H]1CCCN1C[C@H](Cc1ccccc1)N1C[C@H](CC(C)C)N(CCc2ccccc2)C1=S	9	.	-123	-1	-1
CCc1ccc(C(=O)Cn2cnc3cc([N+](=O)[O-])ccc3c2=O)cc1	-11	-1	2	3	-1
C=CCSc1nnc(-c2ccc(Cl)cc2Cl)o1	86*	-13	5	.	-3
Nc1nn(-c2ccccc2Cl)cc1-c1nn[nH]n1	10	-1	-1	2	0
Clc1ccc(-c2nnc(SCc3ccon3)o2)c(Cl)c1	37*	1	1	2	-4
O=C(CSc1nc2ccccc2s1)CSc1nc2ccccc2s1	6	-13	26	-11	-1
COc1ccc(NC(=O)/C(C#N)=C\c2ccc(Br)o2)cc1	6	-4	-2	-33	0
Clc1ccc(-c2noc(/C=C/c3ccccc3)n2)cc1	1	-6	4	2	0
COc1ccc(C(=O)c2oc3ccc(OC)cc3c2N)cc1	44*	1	13	-6	2
CC(=O)c1cccc(-c2ccnc3c2CC(C(=O)NCC2CCOCC2)O3)c1 (centres undefined)	-5	.	-10	6	-2
N/C(=N\OC(=O)c1ccccc1Cl)c1ccccc1	61*	-14	10	-1	-4
Cn1c(=O)c2c(ncn2CC(=O)OCC(=O)NCc2ccc(Cl)cc2)n(C)c1=O	6	-1	-11	-2	0
O=C(Nc1cccc2ccccc12)c1csc([C@@H]2C[C@H](O)[C@@H](CO)O2)n1	3	.	-6	0	1
COC(=O)c1ccc(COc2nc(C)cc(C)c2C#N)o1	0	-3	13	-6	-1
Cn1cc(/C=N\O)nc2c(=O)n(-c3ccccc3)c(=O)nc1-2	9	-1	-8	-9	-1
COc1ccc(S(=O)(=O)N2CCOCC2)cc1NC(=O)c1cccc(-n2cccc2)c1	5	0	10	1	0
Cc1[nH]c2ccccc2c1C(=O)/C=C\c1ccccc1Cl	2	-6	13	-3	2
COc1cc(N(C(C)=O)c2ccc(O)c(C(=O)O)c2)c2ncccc2c1	25	-2	-2	10	3
CC(C)(C)c1nc(Sc2ccc([N+](=O)[O-])cn2)n[nH]1	7	-2	13	2	0
OC[C@@H]1CN(Cc2cccs2)C[C@H](n2cnc3c(NC4CCC4)ncnc32)O1	-4	.	-8	3	2
SMILES	SKN-1 inh	DAGLB inh	FAS-TE inh	MT1-MMP act inh	iPSC survival up
O=C(/C=C\Nc1ccc(Br)cc1)c1cccnc1	86*	-3	5	2	-3
Cn1c(=O)c2c(ncn2CC(=O)NCc2cccnc2)n(C)c1=O	-7	-4	-3	5	26*
Cn1ccc2c(-c3ccc(C(=O)O)cc3)cc3c(c21)C1CCC3C1 (centres undefined)	-1	.	-2	4	1
O=C1[C@H]2[C@@H](c3ccc(F)cc3)N3C(=O)N(c4ccccc4)C(=O)[C@@]3(Cc3ccc(Cl)cc3)[C@H]2C(=O)N1C1CCCCC1	5	-7	94*	-13	-4
Cc1ccc(-c2cc(C(=O)N/N=C/c3c(C)nn(-c4ccccc4)c3C)[nH]n2)cc1	47*	1	3	15	1
CCOC(=O)CCCC(=O)Nc1ncnc2c1C(c1ccccc1)c1c(ccc3ccccc13)O2 (centres undefined)	-2	-5	19	-6	-1
COc1ccc(C(=O)Nn2c(SCc3ccc([N+](=O)[O-])cc3)nc3ccccc3c2=O)cc1	-5	-1	52*	1	0
Cc1c(C(=O)Nc2ccc(Cl)cc2)c2ccccn2c1C(=O)c1ccccc1	-16	-1	22	0	1
COc1ccc(C2C(C(C)=O)=C(C)N=c3s/c(=C\c4cc(C)n(C)c4C)c(=O)n32)c(OC)c1 (centres undefined)	39*	-48	-120	-146	2
COc1ccc(NC(=O)c2cc(-c3cc(Cl)ccc3OC)n[nH]2)c(C)c1	29	.	20	-9	-2
N/C(=N\OC(=O)c1ccc(Cl)cc1Cl)c1cccnc1	54*	-10	-4	-2	-5
CC1(C(=O)Nc2cccc3cccnc23)CCN1Cc1ccccc1OC(F)F (centres undefined)	7	.	24	-3	5
COc1ccc(-n2c(C)nc3cc(C(=O)NCc4ccco4)ccc32)cc1	41*	-1	-4	6	-3
O=[N+]([O-])c1c(NCCO)cc(N2CCCCCC2)c2nonc12	-3	1	0	4	-1
CCn1cc(C(=O)NCc2ccc(Cl)cc2)c(=O)c2cc(S(=O)(=O)N3CCOCC3)ccc21	2	2	12	0	-2
COc1cccc(-c2sc3ccc(OC)cc3c2-c2cnc(N3CCOCC3)nc2)c1	15	.	12	2	0
Fc1cccc(F)c1/C=C/c1ccc2ccccc2n1	51*	-9	17	-1	-3
N/C(=N\OC(=O)c1ccc(Cl)cc1)c1cccnc1	29*	-8	-16	.	-2
COc1cccc(C2=NN(C(C)=O)C(c3cccs3)C2)c1 (centres undefined)	36*	-5	-1	0	0
COc1ccc(S(=O)(=O)NC(=O)C2(C)CCN2C(=O)C(C)(C)c2ccccc2)cc1 (centres undefined)	9	.	-7	-7	0
COc1ccc(OCCSc2ncccn2)cc1	-4	-1	-2	0	-1
Cc1cnc(C(=O)Nc2ccccc2-c2ccc(C)o2)cn1	36*	-2	1	-141	0
